ChEMBL document CHEMBL4316637, “Highly Modified Lanostane Triterpenes from Fruiting Bodies of the Basidiomycete Tomophagus sp” (J Nat Prod, 2019)
Values after ≈ are worked out from the molar mass of the structure shown.

test system: Plasmodium falciparum; test: Antimalarial activity against Plasmodium falciparum K1 infected in human type A+ erythrocytes incubated for 24 hrs followed by [G-3H]-hypoxanthine incorporation and measured after 18 hrs by liquid scintillation counting method; type: functional, organism-based; conditions: not given
Outline: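 P. falciparum K1 (multidrug-resistant strain), tested in duplicate with the microculture radioisotope technique; IC50 derived.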

| SMILES | IC50 [µM] |
| --- | --- |
| CC1=CC[C@@H]([C@@H](C)[C@H]2CC[C@@]3(C)C4=C(CC[C@]23C)C[C@@]2(O)C=CC(=O)OC(C)(C)[C@@H]2CC4)OC1=O | 19 |
| CC1=CC[C@]2(OC1=O)O[C@H]1O[C@H]3C[C@@]14[C@H](CC[C@@]4(C)C1=C3C=C3C=CC(=O)OC(C)(C)[C@@H]3CC1)[C@@H]2C | > 20 |
| CC(=O)O[C@@H]1C[C@H]([C@H](C)[C@H]2OC(=O)C(C)=C[C@@H]2O)[C@@]2(C)C[C@H](O)C3=C(CC[C@@H]4C(=C3)C=CC(=O)OC4(C)C)[C@]12C | > 18 |
| CC(=O)O[C@]12CCC(=O)OC(C)(C)[C@@H]1CCC1=C2CC[C@]2(C)[C@@H]([C@H](C)[C@H]3OC(=O)C(C)=C[C@@H]3O)CC[C@@]12C | > 18 |
| CC(=O)[C@H]1C[C@@H](O)[C@@]2(C)C3=C(C=C4C=CC(=O)OC(C)(C)[C@@H]4CC3)CC[C@]12C | > 26 |
| CC(=O)O[C@@H]1C[C@H]([C@H](C)[C@@H]2CC=C(C)C(=O)O2)[C@@]2(C)C[C@H](O)C3=C(CC[C@H]4C(C)(C)OC(=O)C=C[C@]45O[C@@H]35)[C@]12C | > 18 |
| CC1=CC[C@@H]([C@@H](C)[C@H]2CC[C@@]3(C)C4=C(C=C5C=CC(=O)OC(C)(C)[C@@H]5CC4)CC[C@]23C)OC1=O | 18 |
| CC(=O)OC[C@]12CCC(=O)C(C)(C)[C@@H]1CCC1=C2CC[C@]2(C)[C@@H]([C@H](C)[C@@H]3CC=C(C)C(=O)O3)CC[C@@]12C | > 20 |
| CC1=CC[C@@H]([C@@H](C)[C@H]2CC[C@@]3(C)C4=C(CC[C@]23C)[C@@]2(C)CC[C@H](O)C(C)(C)[C@@H]2CC4)OC1=O | > 22 |
| COC(=O)CC[C@]1(COC(C)=O)C2=CC[C@]3(C)[C@@H]([C@H](C)[C@H]4OC(=O)C(C)=C[C@@H]4O)CC[C@@]3(C)C2=CC[C@H]1C(C)(C)O | 6.3 |
| CC(=O)OC(C)(C)[C@@H]1CC=C2C(=CC[C@]3(C)[C@@H]([C@H](C)[C@H]4OC(=O)C(C)=C[C@@H]4O)CC[C@@]23C)[C@@]12CCC(=O)OC2 | > 18 |
| CC(=O)[C@H]1C[C@@H](O)[C@@]2(C)C3=C(C=C4C=CC(=O)OC(C)(C)[C@@H]4CC3)[C@@H](O)C[C@]12C | > 25 |
| CC(=O)O[C@]12CCC(=O)OC(C)(C)[C@@H]1CCC1=C2CC[C@]2(C)[C@@H]([C@H](C)[C@@H]3CC=C(C)C(=O)O3)CC[C@@]12C | > 19 |
| CC(=O)O[C@]12CCC(=O)OC(C)(C)[C@@H]1CC=C1[C@]3(C)CC[C@H]([C@H](C)[C@@H]4CC=C(C)C(=O)O4)[C@@]3(C)C[C@H]3O[C@@]132 | > 18 |
| CC1=CC[C@@H]([C@@H](C)[C@H]2C[C@@H](O)[C@@]3(C)C4=C(C=C5C=CC(=O)OC(C)(C)[C@@H]5CC4)[C@@H](O)C[C@]23C)OC1=O | > 20 |
| CC1=CC[C@@H]([C@@H](C)[C@H]2CC[C@@]3(C)[C@@]45CC[C@@H](C(C)(C)O4)[C@]4(CCC(=O)OC4)C5=CC[C@]23C)OC1=O | > 21 |
| CC(=O)OC[C@]12CC[C@H](O)C(C)(C)[C@@H]1CCC1=C2CC[C@]2(C)[C@@H]([C@H](C)[C@H]3OC(=O)C(C)=C[C@@H]3O)CC[C@@]12C | 6.6 |
| COC(=O)CC[C@]1(COC(C)=O)C2=CC[C@]3(C)[C@@H]([C@H](C)[C@@H]4CC=C(C)C(=O)O4)CC[C@@]3(C)C2=CC[C@H]1C(C)(C)O | 8.1 |

test system: Mycobacterium tuberculosis; test: Antitubercular activity against Mycobacterium tuberculosis H37Ra by GFP based microplate assay; type: functional; conditions: not given
Outline: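 Whole-cell assay on M. tuberculosis H37Ra growth, read by green fluorescent protein signal in microplates; activity given as MIC in μg/mL.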

| SMILES | MIC [µg/mL] |
| --- | --- |
| CC1=CC[C@@H]([C@@H](C)[C@H]2CC[C@@]3(C)C4=C(CC[C@]23C)C[C@@]2(O)C=CC(=O)OC(C)(C)[C@@H]2CC4)OC1=O | > 50 |
| CC1=CC[C@]2(OC1=O)O[C@H]1O[C@H]3C[C@@]14[C@H](CC[C@@]4(C)C1=C3C=C3C=CC(=O)OC(C)(C)[C@@H]3CC1)[C@@H]2C | > 50 |
| CC(=O)O[C@@H]1C[C@H]([C@H](C)[C@H]2OC(=O)C(C)=C[C@@H]2O)[C@@]2(C)C[C@H](O)C3=C(CC[C@@H]4C(=C3)C=CC(=O)OC4(C)C)[C@]12C | > 50 |
| CC(=O)O[C@]12CCC(=O)OC(C)(C)[C@@H]1CCC1=C2CC[C@]2(C)[C@@H]([C@H](C)[C@H]3OC(=O)C(C)=C[C@@H]3O)CC[C@@]12C | > 50 |
| CC(=O)[C@H]1C[C@@H](O)[C@@]2(C)C3=C(C=C4C=CC(=O)OC(C)(C)[C@@H]4CC3)CC[C@]12C | > 50 |
| CC(=O)O[C@@H]1C[C@H]([C@H](C)[C@@H]2CC=C(C)C(=O)O2)[C@@]2(C)C[C@H](O)C3=C(CC[C@H]4C(C)(C)OC(=O)C=C[C@]45O[C@@H]35)[C@]12C | > 50 |
| CC1=CC[C@@H]([C@@H](C)[C@H]2CC[C@@]3(C)C4=C(C=C5C=CC(=O)OC(C)(C)[C@@H]5CC4)CC[C@]23C)OC1=O | > 50 |
| CC(=O)OC[C@]12CCC(=O)C(C)(C)[C@@H]1CCC1=C2CC[C@]2(C)[C@@H]([C@H](C)[C@@H]3CC=C(C)C(=O)O3)CC[C@@]12C | > 50 |
| CC1=CC[C@@H]([C@@H](C)[C@H]2CC[C@@]3(C)C4=C(CC[C@]23C)[C@@]2(C)CC[C@H](O)C(C)(C)[C@@H]2CC4)OC1=O | > 50 |
| COC(=O)CC[C@]1(COC(C)=O)C2=CC[C@]3(C)[C@@H]([C@H](C)[C@H]4OC(=O)C(C)=C[C@@H]4O)CC[C@@]3(C)C2=CC[C@H]1C(C)(C)O | > 50 |
| CC(=O)OC(C)(C)[C@@H]1CC=C2C(=CC[C@]3(C)[C@@H]([C@H](C)[C@H]4OC(=O)C(C)=C[C@@H]4O)CC[C@@]23C)[C@@]12CCC(=O)OC2 | > 50 |
| CC(=O)[C@H]1C[C@@H](O)[C@@]2(C)C3=C(C=C4C=CC(=O)OC(C)(C)[C@@H]4CC3)[C@@H](O)C[C@]12C | > 50 |
| CC(=O)O[C@]12CCC(=O)OC(C)(C)[C@@H]1CCC1=C2CC[C@]2(C)[C@@H]([C@H](C)[C@@H]3CC=C(C)C(=O)O3)CC[C@@]12C | > 50 |
| CC(=O)O[C@]12CCC(=O)OC(C)(C)[C@@H]1CC=C1[C@]3(C)CC[C@H]([C@H](C)[C@@H]4CC=C(C)C(=O)O4)[C@@]3(C)C[C@H]3O[C@@]132 | > 50 |
| CC1=CC[C@@H]([C@@H](C)[C@H]2C[C@@H](O)[C@@]3(C)C4=C(C=C5C=CC(=O)OC(C)(C)[C@@H]5CC4)[C@@H](O)C[C@]23C)OC1=O | > 50 |
| CC1=CC[C@@H]([C@@H](C)[C@H]2CC[C@@]3(C)[C@@]45CC[C@@H](C(C)(C)O4)[C@]4(CCC(=O)OC4)C5=CC[C@]23C)OC1=O | > 50 |
| CC(=O)OC[C@]12CC[C@H](O)C(C)(C)[C@@H]1CCC1=C2CC[C@]2(C)[C@@H]([C@H](C)[C@H]3OC(=O)C(C)=C[C@@H]3O)CC[C@@]12C | > 50 |
| COC(=O)CC[C@]1(COC(C)=O)C2=CC[C@]3(C)[C@@H]([C@H](C)[C@@H]4CC=C(C)C(=O)O4)CC[C@@]3(C)C2=CC[C@H]1C(C)(C)O | 50 (≈ 89.8 µM) |

test system: Vero; test: Cytotoxicity against African green monkey Vero cells by GFP based microplate assay; type: cell-based; conditions: Chlorocebus sabaeus
Outline: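 Vero cells (nonmalignant African green monkey kidney […]) tested with a green fluorescent protein microplate assay.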

| SMILES | IC50 [µM] |
| --- | --- |
| CC1=CC[C@@H]([C@@H](C)[C@H]2CC[C@@]3(C)C4=C(CC[C@]23C)C[C@@]2(O)C=CC(=O)OC(C)(C)[C@@H]2CC4)OC1=O | 45 |
| CC1=CC[C@]2(OC1=O)O[C@H]1O[C@H]3C[C@@]14[C@H](CC[C@@]4(C)C1=C3C=C3C=CC(=O)OC(C)(C)[C@@H]3CC1)[C@@H]2C | > 102 |
| CC(=O)O[C@@H]1C[C@H]([C@H](C)[C@H]2OC(=O)C(C)=C[C@@H]2O)[C@@]2(C)C[C@H](O)C3=C(CC[C@@H]4C(=C3)C=CC(=O)OC4(C)C)[C@]12C | > 90 |
| CC(=O)O[C@]12CCC(=O)OC(C)(C)[C@@H]1CCC1=C2CC[C@]2(C)[C@@H]([C@H](C)[C@H]3OC(=O)C(C)=C[C@@H]3O)CC[C@@]12C | > 92 |
| CC(=O)[C@H]1C[C@@H](O)[C@@]2(C)C3=C(C=C4C=CC(=O)OC(C)(C)[C@@H]4CC3)CC[C@]12C | > 130 |
| CC(=O)O[C@@H]1C[C@H]([C@H](C)[C@@H]2CC=C(C)C(=O)O2)[C@@]2(C)C[C@H](O)C3=C(CC[C@H]4C(C)(C)OC(=O)C=C[C@]45O[C@@H]35)[C@]12C | > 90 |
| CC1=CC[C@@H]([C@@H](C)[C@H]2CC[C@@]3(C)C4=C(C=C5C=CC(=O)OC(C)(C)[C@@H]5CC4)CC[C@]23C)OC1=O | > 108 |
| CC(=O)OC[C@]12CCC(=O)C(C)(C)[C@@H]1CCC1=C2CC[C@]2(C)[C@@H]([C@H](C)[C@@H]3CC=C(C)C(=O)O3)CC[C@@]12C | > 98 |
| CC1=CC[C@@H]([C@@H](C)[C@H]2CC[C@@]3(C)C4=C(CC[C@]23C)[C@@]2(C)CC[C@H](O)C(C)(C)[C@@H]2CC4)OC1=O | > 110 |
| COC(=O)CC[C@]1(COC(C)=O)C2=CC[C@]3(C)[C@@H]([C@H](C)[C@H]4OC(=O)C(C)=C[C@@H]4O)CC[C@@]3(C)C2=CC[C@H]1C(C)(C)O | 32 |
| CC(=O)OC(C)(C)[C@@H]1CC=C2C(=CC[C@]3(C)[C@@H]([C@H](C)[C@H]4OC(=O)C(C)=C[C@@H]4O)CC[C@@]23C)[C@@]12CCC(=O)OC2 | > 92 |
| CC(=O)[C@H]1C[C@@H](O)[C@@]2(C)C3=C(C=C4C=CC(=O)OC(C)(C)[C@@H]4CC3)[C@@H](O)C[C@]12C | > 125 |
| CC(=O)O[C@]12CCC(=O)OC(C)(C)[C@@H]1CCC1=C2CC[C@]2(C)[C@@H]([C@H](C)[C@@H]3CC=C(C)C(=O)O3)CC[C@@]12C | > 95 |
| CC(=O)O[C@]12CCC(=O)OC(C)(C)[C@@H]1CC=C1[C@]3(C)CC[C@H]([C@H](C)[C@@H]4CC=C(C)C(=O)O4)[C@@]3(C)C[C@H]3O[C@@]132 | > 92 |
| CC1=CC[C@@H]([C@@H](C)[C@H]2C[C@@H](O)[C@@]3(C)C4=C(C=C5C=CC(=O)OC(C)(C)[C@@H]5CC4)[C@@H](O)C[C@]23C)OC1=O | > 101 |
| CC1=CC[C@@H]([C@@H](C)[C@H]2CC[C@@]3(C)[C@@]45CC[C@@H](C(C)(C)O4)[C@]4(CCC(=O)OC4)C5=CC[C@]23C)OC1=O | 98 |
| CC(=O)OC[C@]12CC[C@H](O)C(C)(C)[C@@H]1CCC1=C2CC[C@]2(C)[C@@H]([C@H](C)[C@H]3OC(=O)C(C)=C[C@@H]3O)CC[C@@]12C | 34 |
| COC(=O)CC[C@]1(COC(C)=O)C2=CC[C@]3(C)[C@@H]([C@H](C)[C@@H]4CC=C(C)C(=O)O4)CC[C@@]3(C)C2=CC[C@H]1C(C)(C)O | 32 |
